Published values of several laboratories.
Lines come from different studies, so protocols differ.
Target: Serine/threonine-protein kinase 17A (STK17A, Homo sapiens, UniProt Q9UEE5)
Sequence (Q9UEE5 1-414, as in one of the studies): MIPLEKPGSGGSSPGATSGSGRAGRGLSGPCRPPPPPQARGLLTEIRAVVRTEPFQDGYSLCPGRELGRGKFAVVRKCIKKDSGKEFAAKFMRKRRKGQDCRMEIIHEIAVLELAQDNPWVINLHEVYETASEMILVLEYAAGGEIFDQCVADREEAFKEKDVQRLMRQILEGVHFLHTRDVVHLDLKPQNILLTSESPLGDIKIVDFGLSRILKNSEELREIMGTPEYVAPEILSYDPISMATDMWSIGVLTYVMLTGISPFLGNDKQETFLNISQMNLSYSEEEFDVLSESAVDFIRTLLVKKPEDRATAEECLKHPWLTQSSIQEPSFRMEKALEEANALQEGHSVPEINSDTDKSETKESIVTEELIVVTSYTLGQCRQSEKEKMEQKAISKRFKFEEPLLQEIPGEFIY

Structure (SMILES)	effect on	action	method	concentration	measurement	result
c1cc(CN2CCOCC2)cc(Nc2ncc(C3CC3)c(NCCc3c[nH]cn3)n2)c1	enzyme activity	inhibitor	radiometric	1 µM	remaining activity	50%
CCN(CC)CCNC(=O)c1c(C)[nH]c(/C=C2\C(=O)Nc3ccc(F)cc32)c1C	cell-free assay			0.5 µM	remaining signal	26.7%
O=C(O)[C@H]1[C@H](Cn2nnc3ccccc3c2=O)CC[C@@H]1C(=O)c1ccc(OCCC2CCOCC2)cc1	cell-free assay		competition with immobilised ligand	1 µM	remaining binding	97%
O=C1NC(=O)c2cc(Nc3ccc(F)cc3)c(Nc3ccc(F)cc3)cc21	cell-free assay			0.5 µM	remaining signal	104%
Cc1nn(CC(F)(F)F)cc1Nc1ncc(C2CC2)c(NCCc2c[nH]cn2)n1	enzyme activity	inhibitor	radiometric	1 µM	remaining activity	107%
CC(=O)c1c(NS(C)(=O)=O)c2cc(-c3ccc(Cl)cc3)c(-c3ccc(Cl)cc3Cl)nc2n(C)c1=O	cell-free assay		competition with immobilised ligand	1 µM	remaining binding	88%
Cc1nn(CC(F)(F)F)cc1Nc1ncc(C2CC2)c(NCCCNC(=O)C2CCC2)n1	enzyme activity	inhibitor	radiometric	1 µM	remaining activity	25%
Nc1ncnc2occ(-c3ccc(NC(=O)Nc4cc(C(F)(F)F)ccc4F)cc3)c12	cell-free assay			20 µM	remaining signal	55%
CNC(=O)c1cc(Oc2ccc(NC(=O)Nc3ccc(Cl)c(C(F)(F)F)c3)cc2)ccn1	cell-free assay			10 µM	inhibition	31%
Cc1c(NC(=O)c2cc(C(N)=O)nc3cc(F)ccc23)c(C(F)(F)F)nn1Cc1ccc(C#N)cc1	cell-free assay		competition with immobilised ligand	1 µM	remaining binding	90%
NS(=O)(=O)c1ccc(CNc2nc(Nc3cccc(CN4CCOCC4)c3)ncc2Br)cc1	enzyme activity	inhibitor	radiometric	1 µM	remaining activity	58%
O=C1CCc2cc(Nc3cc(OC4CCOCC4)c([N+](=O)[O-])cc3Cl)ccc2N1	cell-free assay		competition with immobilised ligand	1 µM	remaining binding	95%
O=C(NCCCNc1ccnc(Nc2cccc(NC(=O)N3CCCC3)c2)n1)C1CCC1	enzyme activity	inhibitor	radiometric	1 µM	remaining activity	18%
CN(C)C(=O)Cn1cc(-c2nc(C3(c4ccc(-c5cnc(N)nc5)cc4)CC3)no2)cn1	cell-free assay		competition with immobilised ligand	1 µM	remaining binding	100%
O=C(NCCCNc1nc(Nc2cccc(NC(=O)N3CCCC3)c2)ncc1I)c1cccs1	enzyme activity	inhibitor	radiometric	1 µM	remaining activity	2%
O=C(Nc1ccc(Oc2ccc(F)cc2)cc1)N1CCc2ncccc2[C@H]1c1ccc(F)cc1	cell-free assay		competition with immobilised ligand	1 µM	remaining binding	86%
Cc1ccc(NC(=O)c2ccc(CN3CCN(C)CC3)cc2)cc1Nc1nc(-c2cccnc2)cs1	cell-free assay			0.5 µM	remaining signal	104%
NS(=O)(=O)c1ccc(CNc2ccnc(Nc3cccc(NC(=O)N4CCCC4)c3)n2)cc1	enzyme activity	inhibitor	radiometric	1 µM	remaining activity	82%
O=C(N[C@H]1CCCCC/C=C\C2C[C@@]2(C(=O)O)NC(=O)[C@@H]2C[C@@H](Oc3ccncc3)CN2C1=O)OC1CCCC1 (stereo partly shown)	binding		competition with immobilised ligand	1 µM	remaining binding	100%
Cc1ccc(NC(=O)c2ccc(C)c(C(F)(F)F)c2)cc1C#Cc1nn(C2CCC(O)CC2)c2ncnc(N)c12 (stereo not shown)	cell-free assay			10 µM	remaining signal	140%
Cc1nn(CC(F)(F)F)cc1Nc1nccc(NCc2ccc(S(N)(=O)=O)cc2)n1	enzyme activity	inhibitor	radiometric	1 µM	remaining activity	103%
Cc1noc([C@H]2C[C@@H](c3ccc(C(F)(F)F)cc3)CN(C(=O)N3CCS(=O)(=O)C3)C2)n1	cell-free assay		competition with immobilised ligand	1 µM	remaining binding	100%
Oc1cccc(-c2nc(N3CCOCC3)c3oc4ncccc4c3n2)c1	cell-free assay			0.5 µM	remaining signal	93.8%
Cc1ccc(Nc2nccc(N(C)c3ccc4c(C)n(C)nc4c3)n2)cc1S(N)(=O)=O	cell-free assay			0.3 µM	inhibition	-6%
CC1CCCN1c1nccc(-c2cnn3ncccc23)n1 (stereo not shown)	binding			1 µM	remaining binding	84%
